Bioassay records deposited in PubChem by The Scripps Research Institute Molecular Screening Center.
CHRM5 PAM: potentiates acetylcholine response at human M5 receptor; P08912; CHO-K1 hM5, Fluo-8 calcium, ACh EC20 PAM; 0% = ACh EC20, 100% = ACh EC100; activation, % at 3 µM; 0.3% of 360,000 active; AID 624038;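 active means activation above the run cutoff, the mean activation of all test compounds plus 3 SD, cut at about 18% in these data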
Target sequence (P08912 whole entry, looked up): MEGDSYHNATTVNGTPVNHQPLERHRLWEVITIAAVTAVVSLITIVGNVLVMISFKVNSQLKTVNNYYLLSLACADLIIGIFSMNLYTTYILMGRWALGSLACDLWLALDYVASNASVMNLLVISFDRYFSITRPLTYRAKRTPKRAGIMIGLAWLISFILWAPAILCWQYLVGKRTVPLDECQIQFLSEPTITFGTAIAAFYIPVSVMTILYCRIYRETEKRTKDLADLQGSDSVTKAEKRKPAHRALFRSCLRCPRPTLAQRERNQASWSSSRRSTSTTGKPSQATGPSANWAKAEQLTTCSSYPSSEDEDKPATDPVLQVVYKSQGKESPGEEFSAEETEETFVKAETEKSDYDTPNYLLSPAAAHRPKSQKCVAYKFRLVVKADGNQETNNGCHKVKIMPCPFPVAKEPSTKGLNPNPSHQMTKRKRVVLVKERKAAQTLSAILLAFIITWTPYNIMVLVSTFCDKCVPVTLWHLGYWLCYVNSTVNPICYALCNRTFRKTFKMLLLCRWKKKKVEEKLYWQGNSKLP
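Replicates: One well per compound, no replicates | System: Human M5 receptor in CHO-K1 cells | Benchmarks: Low control EC20 acetylcholine (0%), high control EC100 acetylcholine (100%) | Probe or stimulus: Acetylcholine, EC20 level | Times: Fluo-8 loading 80 min at 37 °C plus 30 min room temperature | Signal: Intracellular calcium via Fluo-8 fluorescence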
CHRM5 agonist: CHRM5 agonism in calcium assay. activation, % at 3 µM. 0.19% of 360,000 active. CHO-K1 hM5 cells, Fluo-8 calcium fluorescence; 0% DMSO wells, 100% maximal acetylcholine response. P08912;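 active means activation above the run's mean over test compounds plus 3 SD, cut at about 23% in these data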;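 further: signal is peak over basal fluorescence ratio across the kinetic read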
CHRM5 antagonist: CHRM5 antagonism in calcium assay; P08912; 0.59% of 360,000 active; CHO-hM5 cells, Fluo-8 calcium fluorescence, ACh EC80; inhibition, % at 3 µM;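 active means inhibition above a per-plate cutoff, the mean of that plate's test compounds plus 3 SD, cut at about 27% in these data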;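 further: 0% = acetylcholine EC80 with DMSO and 100% = DMSO without agonist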
CHRM4 agonist: CHRM4 agonism in calcium assay | P08173 | CHO-K1 hM4/Gqi5, Fluo-8 calcium fluorescence; vehicle 0%, full acetylcholine response 100% | activation, % at 3 µM | 0.14% of 360,000 active;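 active means activation above the run mean over all test wells plus 3 SD, cut at about 32% in these data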;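 further: peak over basal fluorescence ratio per well then scaled between controls; 0% = DMSO wells and 100% = acetylcholine at EC100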
M4 PAM: potentiates acetylcholine response at human M4 receptor; P08173; 0.4% of 360,000 active; activation, % at 3 µM; CHO-K1 hM4/Gqi5, Fluo-8 calcium fluorescence, ACh EC20; 0% = ACh EC20, 100% = maximal ACh;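 active means activation above its plate's cutoff, the mean activation of sample wells plus 3 SD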
M4 antag: antagonists of human muscarinic M4 receptor (CHRM4). P08173. CHO-hM4 cells, ACh EC80, Fluo-8 calcium fluorescence. inhibition, % at 3 µM. 0.73% of 360,000 active;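 active means inhibition above its plate's cutoff, the mean inhibition of sample wells plus 3 SD, cut at about 27% in these data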;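 further: 0% = acetylcholine EC80 with DMSO and 100% = DMSO without agonist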
An asterisk follows results filed as active. Shown are actives, neighbours in structure and some others; about 1.8% of the full set was active somewhere.

SMILES	CHRM5 PAM	CHRM5 agonist	CHRM5 antagonist	CHRM4 agonist	M4 PAM	M4 antag
COc1ccc(CCN2CC(C(=O)N3CCSCC3)CCC2=O)cc1 (stereo unspecified)	-6	-5	8	1	-2	-11
O=C(NC(Nc1nc2ccc([N+](=O)[O-])cc2s1)(C(F)(F)F)C(F)(F)F)c1cccnc1	-15	9	26	14	-7	8
Cc1onc(-c2c(F)cccc2Cl)c1C(=O)NC1CC1	0	-1	6	2	-3	-2
COc1cccc(/C=C/C(=O)OCC(=O)c2c[nH]c3ccccc23)c1	-28	-2	9	18	-4	-2
CC(C)CC1C2C(=O)N(c3ccccc3)C(=O)C2ON1c1ccccc1 (stereo unspecified)	1	-6	3	0	0	-6
CC(C)C(NC(=O)c1ccccc1)C(=O)N1CCCCCC1 (stereo unspecified)	0	-5	-3	1	4	4
O=C(Nc1ccc2cccnc2c1)c1ccc(Br)cc1	1	1	9	-2	15*	-18
Cc1cccc(C)c1C(OCCN(C)C)C1CCCCC1 (stereo unspecified)	-19	-9	100*	5	-20	77*
COc1cccc(COc2cc3ccccc3nc2C)c1	-16	3	31*	9	-2	24
Oc1ccc(Cl)cc1C1=NNC(c2cccs2)C1 (stereo unspecified)	-2	-1	6	0	-5	3
CCn1c(=O)c2cc(C(=O)NCCN3CCOCC3)sc2c2ccccc21	-13	0	7	3	-17	76*
C=CC[C@@H](CC(=O)N(CCO)Cc1ccccc1)C(=O)NC[C@H](OC(=O)[C@@H](CC=C)Cc1ccc(F)cc1)c1ccccc1	-39	1	13	27	-10	30*
COc1ccc(S(=O)(=O)/N=C2/C=CC(=O)C(C)=C2C)cc1	1	0	2	1	5	2
O=C(O)CCC(=O)NNC(=O)COc1cccc(Cl)c1	21*	0	13	0	6	5
O=C1NC[C@H](Cc2ccccc2)N(CC2CCN(CCc3ccc(-c4ccccc4)cc3)CC2)C1=O	-4	-4	3	-1	-8	19
O=C(COC(=O)C1CCC(=O)N1)Nc1ccccc1Br (stereo unspecified)	21*	0	2	0	-3	-14
COc1ccc(C(=O)N(C)C2CCCc3ccccc32)cc1OC1CCN(C(C)C)CC1 (stereo unspecified)	-5	-8	17	0	-10	15
Brc1ccc(CN2CCN(c3ccccn3)CC2)s1	3	-1	-5	-2	29*	-8
C/C=C(\C)C(=O)NCCN1C2=NC[C@@H](C)N2C[C@H]1Cc1ccc(O)cc1	13	-2	-4	0	30*	0
O=C(CSCC(=O)N1CCCCC1)Nc1nc(-c2ccccc2)c(-c2ccccc2)s1	-5	-2	1	-1	-3	-1
CCOC(=O)N1CCN(C(=O)c2ccccc2N(Cc2ccccc2)S(=O)(=O)c2ccccc2)CC1	-7	-6	19	3	-7	6
CC1C(=O)N(Cc2cn(CCC3OCCCO3)nn2)CCS(=O)(=O)N1Cc1ccc(-c2ccc(Cl)c(Cl)c2)cc1 (stereo unspecified)	-18	7	36*	21	-12	40*
CN1CCC(OC(=O)c2ccccc2)CC1	-12	-9	10	0	-1	-6
Cc1cc(C(=O)CSc2nc(N)cc(=O)[nH]2)c(C)n1CC1CCCO1 (stereo unspecified)	-2	0	23	1	-2	6
CO/N=C/c1ccc(N2CCN(C(=O)c3cccc(C(F)(F)F)c3)CC2)c([N+](=O)[O-])c1	-12	4	6	17	13	28*
SMILES	CHRM5 PAM	CHRM5 agonist	CHRM5 antagonist	CHRM4 agonist	M4 PAM	M4 antag
CCN1CCN(C(CNS(=O)(=O)c2ccc(Br)cc2)c2cccnc2)CC1 (stereo unspecified)	-9	-9	4	1	13	9
COc1cc(C(=O)NNC(=O)COc2ccc(Br)cc2)ccc1OCC(=O)N1CCOCC1	6	5	10	1	9	3
Cc1ccc(CNC(=O)c2cccc3c2C(=O)c2ccc(N4CCCCC4)cc2S3(=O)=O)cc1	-36	61*	32*	99*	-17	14
CC1CCC2(CC1)NC(=O)N(CC(=O)NCc1ccc3c(c1)OCO3)C2=O (stereo unspecified)	-14	-9	31*	0	-5	-4
COC(=O)c1ccc(C2SCC(=O)N2Cc2ccccc2)cc1 (stereo unspecified)	-5	-1	4	8	-10	3
Cc1ccc(S(=O)(=O)N2CCCC(C(=O)N3CCN(c4ccccc4)CC3)C2)cc1 (stereo unspecified)	-12	-6	29*	11	-5	-11
N#Cc1ccc2[nH]cc(C3c4cc(F)ccc4C=C(c4ccsc4)N3c3ccc(C#CCCO)cc3)c2c1 (stereo unspecified)	-9	-5	4	2	-15	41*
CC(=O)c1ccc(NC(=S)NC(NC(=O)c2ccco2)C(Cl)(Cl)Cl)cc1 (stereo unspecified)	-11	27*	4	12	3	-12
C/C(N)=C(/C#N)C(=O)COC(=O)c1ccc(C)c(S(=O)(=O)N2CCCCC2)c1	33*	8	6	5	6	-4
COc1ccc(N(CC(=O)NCCc2ccccc2)C(=O)c2csnn2)cc1	-11	-3	32*	2	-3	0
O=C(Nc1cccc(C(F)(F)F)c1)C1Cc2c(-c3ccco3)ccnc2O1 (stereo unspecified)	-4	3	1	7	-4	-1
CC(=O)Oc1ccccc1/C=C/c1ccc2ccccc2[n+]1C	-17	-9	32*	0	-14	14
CC(C)(C)CC(C)(C)NC(=O)c1ccccc1	1	3	5	1	2	-6
Cc1cccc(C)c1N1CCN(C(c2cc3ccccc3o2)c2nnnn2C(C)(C)C)CC1 (stereo unspecified)	0	3	20	5	-4	26*
OCCNC(=S)NCCc1ccccc1	7	-3	-9	1	3	3
CCN(CC)S(=O)(=O)c1ccc(N2CCOCC2)c(NC(=O)c2ccc(F)cc2)c1	-11	5	6	16	-4	2
Cc1c(C(=O)N2CCC(C)(C(=O)NS(=O)(=O)C3CC3)C2)oc2ccccc12 (stereo unspecified)	2	-1	4	1	17*	-8
